The source made the active and inactive calls. The rule behind the calls is not given here.
What was measured:
[1] = species: Homo sapiens; assay: Selectivity index, ratio of Ki for human 5-HT2B receptor to Ki for human 5-HT7 receptor
In short: (§1)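 Selectivity index taken as Ki at the other 5-HT receptor subtype divided by Ki at 5-HT7R, each from [3H]LSD membrane binding run by the NIMH PDSP. Ki values are means of at least three experiments in triplicate.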

[2] = molecular target: 5-hydroxytryptamine receptor 5A (Homo sapiens, UniProt P47898); assay: Displacement of [3H]LSD from human 5-HT5A receptor expressed in HEK cell membranes after 1.5 hrs by microbeta scintillation counting method
In short: (§2)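 Radioligand binding performed by the NIMH Psychoactive Drug Screening Program. Crude membranes from cells expressing recombinant receptor, with [3H]LSD, in 50 mM Tris-HCl, 10 mM MgCl2, 1 mM EDTA, pH 7.4. Eleven test concentrations. Incubated 1.5 h at room temperature, protected from light. Filtered onto PEI-soaked GF/B filters, then scintillation counting. IC50 converted to Ki; at least three experiments in triplicate.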

[3] = molecular target: T1, 5-hydroxytryptamine receptor 7 (Homo sapiens, UniProt P34969); assay: Antagonist activity at tTA containing TCS cleavage site-fused 5-HT7 receptor (unknown origin) expressed in tTA-dependent luciferase reporter/TEV-fused beta-arrestin2 expressing HTLA cells assessed as inhibition of 5-HT-induced beta-arrestin2 recruitment after 22 hrs by Tango assay; assay type: functional, cell-based
[4] = molecular target: T1, 5-hydroxytryptamine receptor 7
[5] = molecular target: 5-hydroxytryptamine receptor 2A (Homo sapiens, UniProt P28223); assay: Displacement of [3H]LSD from human 5-HT2A receptor expressed in HEK cell membranes after 1.5 hrs by microbeta scintillation counting method; in short: as §2
[6] = molecular target: 5-hydroxytryptamine receptor 6 (Homo sapiens, UniProt P50406); assay: Displacement of [3H]LSD from human 5-HT6 receptor expressed in HEK cell membranes after 1.5 hrs by microbeta scintillation counting method; in short: as §2
[7] = molecular target: 5-hydroxytryptamine receptor 4 (Homo sapiens, UniProt Q13639); assay: Displacement of [3H]LSD from human 5-HT4 receptor expressed in HEK cell membranes after 1.5 hrs by microbeta scintillation counting method; in short: as §2
[8] = molecular target: T1, 5-hydroxytryptamine receptor 7; assay: Agonist activity at tTA containing TCS cleavage site-fused 5-HT7 receptor (unknown origin) expressed in tTA-dependent luciferase reporter/TEV-fused beta-arrestin2 expressing HTLA cells assessed as induction of beta-arrestin2 recruitment after 22 hrs by Tango assay relative to 5-HT; assay type: functional, cell-based
In short: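 HTLA cells (HEK293 stably expressing tTA-dependent luciferase reporter and β-arrestin2-TEV) transiently transfected with 5-HT7R-TCS-tTA. Plated in 1% dialysed FBS medium for 6 h, then given test compounds at 0.01 nM-100 μM final, about 22 h. Antagonist mode adds 1 μM 5-HT. BrightGlo luminescence read. Normalised to 5-HT (100%) and vehicle (0%). Three experiments, at least triplicate.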

[9] = molecular target: 5-hydroxytryptamine receptor 1D (Homo sapiens, UniProt P28221); assay: Displacement of [3H]LSD from human 5-HT1D receptor expressed in HEK cell membranes after 1.5 hrs by microbeta scintillation counting method; in short: as §2
[10] = molecular target: T2, 5-hydroxytryptamine receptor 1A (Homo sapiens, UniProt P08908); assay: Displacement of [3H]LSD from human 5-HT1A receptor expressed in HEK cell membranes after 1.5 hrs by microbeta scintillation counting method; in short: as §2
T2 sequence (P08908 whole entry): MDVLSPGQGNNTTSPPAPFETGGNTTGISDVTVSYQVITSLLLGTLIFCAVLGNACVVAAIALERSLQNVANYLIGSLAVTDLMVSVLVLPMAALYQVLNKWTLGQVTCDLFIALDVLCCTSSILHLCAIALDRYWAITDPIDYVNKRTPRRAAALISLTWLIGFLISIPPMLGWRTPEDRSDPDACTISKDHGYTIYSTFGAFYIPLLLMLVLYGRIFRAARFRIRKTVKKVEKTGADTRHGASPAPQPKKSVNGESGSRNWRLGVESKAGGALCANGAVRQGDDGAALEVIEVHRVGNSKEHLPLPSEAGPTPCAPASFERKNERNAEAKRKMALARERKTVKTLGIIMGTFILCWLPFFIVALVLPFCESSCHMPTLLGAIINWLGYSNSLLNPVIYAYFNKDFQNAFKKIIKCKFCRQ

[11] = species: Homo sapiens; assay: Selectivity index, ratio of Ki for human 5-HT1D receptor to Ki for human 5-HT7 receptor; in short: as §1
[12] = molecular target: T1, 5-hydroxytryptamine receptor 7; remark: listed apart in the source
[13] = species: Homo sapiens; assay: Selectivity index, ratio of Ki for human 5-HT6 receptor to Ki for human 5-HT7 receptor; in short: as §1
[14] = species: Homo sapiens; assay: Selectivity index, ratio of Ki for human 5-HT2A receptor to Ki for human 5-HT7 receptor; in short: as §1
[15] = molecular target: T1, 5-hydroxytryptamine receptor 7; assay: Antagonist activity at human 5-HT7 receptor expressed in HEK293 cells assessed as inhibition of Gs protein-mediated cAMP accumulation by luminescence-based assay relative to SB269970; assay type: functional, cell-based
In short: (§3)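 HEK293 cells transiently transfected by calcium phosphate with human 5-HT7R and GloSensor-22F cAMP biosensor. After 5-6 h recovery, loaded with GloSensor reagent in HBSS/20 mM HEPES, pH 7.4. Test compounds at 0.01 nM-100 μM final; antagonist mode uses 5-HT stimulation. Luminescence read. Data normalised to 5-HT or SB269970 (100%) and vehicle (0%). Three experiments, at least triplicate.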

[16] = molecular target: T3, 5-hydroxytryptamine receptor 3A (Homo sapiens, UniProt P46098); assay: Displacement of [3H]LSD from human 5-HT3 receptor expressed in HEK cell membranes after 1.5 hrs by microbeta scintillation counting method; in short: as §2
T3 sequence (P46098 whole entry): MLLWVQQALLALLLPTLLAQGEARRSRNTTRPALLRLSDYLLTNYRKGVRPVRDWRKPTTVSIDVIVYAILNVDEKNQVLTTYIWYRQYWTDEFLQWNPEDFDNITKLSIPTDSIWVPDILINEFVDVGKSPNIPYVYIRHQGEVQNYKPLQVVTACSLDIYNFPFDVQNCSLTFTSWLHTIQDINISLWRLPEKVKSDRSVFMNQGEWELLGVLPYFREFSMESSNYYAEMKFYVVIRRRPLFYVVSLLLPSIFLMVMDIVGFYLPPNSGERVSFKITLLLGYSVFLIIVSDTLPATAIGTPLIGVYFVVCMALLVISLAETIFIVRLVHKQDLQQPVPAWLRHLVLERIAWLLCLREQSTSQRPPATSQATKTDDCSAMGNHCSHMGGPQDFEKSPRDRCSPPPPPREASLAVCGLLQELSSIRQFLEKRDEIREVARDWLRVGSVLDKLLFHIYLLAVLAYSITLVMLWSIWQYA

[17] = species: Homo sapiens; assay: Selectivity index, ratio of Ki for human 5-HT2C receptor to Ki for human 5-HT7 receptor; in short: as §1
[18] = molecular target: 5-hydroxytryptamine receptor 1E (Homo sapiens, UniProt P28566); assay: Displacement of [3H]LSD from human 5-HT1E receptor expressed in HEK cell membranes after 1.5 hrs by microbeta scintillation counting method; in short: as §2
[19] = molecular target: T1, 5-hydroxytryptamine receptor 7; assay: Inverse agonist activity at human 5-HT7 receptor expressed in HEK293 cells assessed as decrease in Gs protein-mediated cAMP accumulation by luminescence-based assay; assay type: functional, cell-based; in short: as §3
[20] = molecular target: T4, 5-hydroxytryptamine receptor 2C (Homo sapiens, UniProt P28335); assay: Displacement of [3H]LSD from human 5-HT2C receptor expressed in HEK cell membranes after 1.5 hrs by microbeta scintillation counting method; in short: as §2
T4 sequence (P28335 whole entry): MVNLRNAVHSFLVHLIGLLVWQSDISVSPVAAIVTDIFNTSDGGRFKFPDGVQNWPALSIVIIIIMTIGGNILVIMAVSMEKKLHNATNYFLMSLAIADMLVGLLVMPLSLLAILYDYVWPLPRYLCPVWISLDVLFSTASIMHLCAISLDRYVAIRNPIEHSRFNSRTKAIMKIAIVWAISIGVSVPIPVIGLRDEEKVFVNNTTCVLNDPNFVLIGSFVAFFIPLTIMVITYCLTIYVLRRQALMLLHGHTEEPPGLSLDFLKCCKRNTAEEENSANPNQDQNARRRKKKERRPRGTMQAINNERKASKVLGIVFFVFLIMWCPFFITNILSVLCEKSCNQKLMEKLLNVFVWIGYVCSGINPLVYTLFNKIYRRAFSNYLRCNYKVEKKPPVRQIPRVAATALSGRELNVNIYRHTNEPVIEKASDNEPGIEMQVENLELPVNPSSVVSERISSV

[21] = molecular target: 5-hydroxytryptamine receptor 2B (Homo sapiens, UniProt P41595); assay: Displacement of [3H]LSD from human 5-HT2B receptor expressed in HEK cell membranes after 1.5 hrs by microbeta scintillation counting method
[22] = species: Homo sapiens; assay: Selectivity index, ratio of Ki for human 5-HT1E receptor to Ki for human 5-HT7 receptor; in short: as §1
[23] = molecular target: 5-hydroxytryptamine receptor 1B (Homo sapiens, UniProt P28222); assay: Displacement of [3H]LSD from human 5-HT1B receptor expressed in HEK cell membranes after 1.5 hrs by microbeta scintillation counting method; in short: as §2
[24] = species: Homo sapiens; assay: Selectivity index, ratio of Ki for human 5-HT3 receptor to Ki for human 5-HT7 receptor; in short: as §1
[25] = test system: Mus musculus; assay: Sleep promoting activity in C57B1/6J mouse assessed as duration of total non-rapid eye movement sleep time at 30 mg/kg, ip measured over 8 hrs by electroencephalogram method (reference value: 252 +/- 22.7 mins); assay type: functional
In short: (§4)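 Adult male C57Bl/6J mice, 10 weeks old, with parietal EEG screw electrodes implanted under ketamine. EEG and EMG recorded for 8 h from 9 AM, starting one day before dosing as baseline. On test day, 30 mg/kg i.p. at the start of the light phase, with EEG/EMG recorded for 8 h and scored in 2-h bins. n = 6-9 per group; mean ± SEM versus vehicle.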

[26] = test system: Mus musculus; assay: Sleep promoting activity in C57B1/6J mouse assessed as decrease in total rapid eye movement sleep time at 30 mg/kg, ip measured over 8 hrs by electroencephalogram method; assay type: functional; set-up: scale not given: the % may be the effect or the level left; in short: as §4
[27] = species: Homo sapiens; assay: Selectivity index, ratio of Ki for human 5-HT5A receptor to Ki for human 5-HT7 receptor; in short: as §1
[28] = molecular target: T1, 5-hydroxytryptamine receptor 7; assay: Displacement of [3H]LSD from human 5-HT7 receptor expressed in HEK cell membranes after 1.5 hrs by microbeta scintillation counting method
[29] = molecular target: T1, 5-hydroxytryptamine receptor 7; assay: Displacement of [3H]LSD from human 5-HT7 receptor expressed in HEK cell membranes at 10 uM after 1.5 hrs by microbeta scintillation counting method
In short: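 [3H]LSD binding to recombinant 5-HT7R membranes in Tris-HCl/MgCl2/EDTA buffer, pH 7.4, 1.5 h at room temperature, filtration and scintillation counting. Percent inhibition at a single 10 μM test concentration.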

Chain of 5-hydroxytryptamine receptor 2A (P28223 whole entry): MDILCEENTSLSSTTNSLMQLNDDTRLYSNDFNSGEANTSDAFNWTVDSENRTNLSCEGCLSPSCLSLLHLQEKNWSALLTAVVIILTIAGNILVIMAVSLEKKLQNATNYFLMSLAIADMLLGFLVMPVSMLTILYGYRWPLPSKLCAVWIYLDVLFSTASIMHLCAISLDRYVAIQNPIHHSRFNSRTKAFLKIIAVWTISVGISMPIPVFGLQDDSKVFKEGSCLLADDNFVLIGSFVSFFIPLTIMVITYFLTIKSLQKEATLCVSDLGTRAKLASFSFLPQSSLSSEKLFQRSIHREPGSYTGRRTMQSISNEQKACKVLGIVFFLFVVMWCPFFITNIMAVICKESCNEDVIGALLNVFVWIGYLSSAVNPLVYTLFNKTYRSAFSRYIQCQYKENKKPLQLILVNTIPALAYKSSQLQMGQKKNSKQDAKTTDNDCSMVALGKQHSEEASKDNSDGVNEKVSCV
Chain of 5-hydroxytryptamine receptor 1B (P28222 whole entry): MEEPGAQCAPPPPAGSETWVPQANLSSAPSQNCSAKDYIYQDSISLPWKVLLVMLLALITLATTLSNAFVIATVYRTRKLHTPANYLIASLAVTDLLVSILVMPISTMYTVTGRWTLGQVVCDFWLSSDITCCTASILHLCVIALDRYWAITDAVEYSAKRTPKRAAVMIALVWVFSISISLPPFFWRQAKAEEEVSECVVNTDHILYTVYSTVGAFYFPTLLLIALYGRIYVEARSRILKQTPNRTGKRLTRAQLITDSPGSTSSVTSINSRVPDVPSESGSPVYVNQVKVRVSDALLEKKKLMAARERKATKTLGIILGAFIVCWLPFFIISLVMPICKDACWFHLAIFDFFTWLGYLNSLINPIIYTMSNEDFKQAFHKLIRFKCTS
Chain of 5-hydroxytryptamine receptor 1E (P28566 whole entry): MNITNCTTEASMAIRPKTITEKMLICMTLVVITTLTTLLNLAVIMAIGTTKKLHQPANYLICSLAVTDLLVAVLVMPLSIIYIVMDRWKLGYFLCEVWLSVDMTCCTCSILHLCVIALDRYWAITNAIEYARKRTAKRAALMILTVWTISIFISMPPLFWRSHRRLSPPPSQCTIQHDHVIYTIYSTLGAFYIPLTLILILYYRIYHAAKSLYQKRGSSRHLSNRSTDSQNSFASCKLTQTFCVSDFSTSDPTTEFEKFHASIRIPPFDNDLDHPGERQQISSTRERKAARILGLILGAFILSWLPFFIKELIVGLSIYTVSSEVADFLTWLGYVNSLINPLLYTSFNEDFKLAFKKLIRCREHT
Chain of 5-hydroxytryptamine receptor 4 (Q13639 whole entry, the tested form may be a part): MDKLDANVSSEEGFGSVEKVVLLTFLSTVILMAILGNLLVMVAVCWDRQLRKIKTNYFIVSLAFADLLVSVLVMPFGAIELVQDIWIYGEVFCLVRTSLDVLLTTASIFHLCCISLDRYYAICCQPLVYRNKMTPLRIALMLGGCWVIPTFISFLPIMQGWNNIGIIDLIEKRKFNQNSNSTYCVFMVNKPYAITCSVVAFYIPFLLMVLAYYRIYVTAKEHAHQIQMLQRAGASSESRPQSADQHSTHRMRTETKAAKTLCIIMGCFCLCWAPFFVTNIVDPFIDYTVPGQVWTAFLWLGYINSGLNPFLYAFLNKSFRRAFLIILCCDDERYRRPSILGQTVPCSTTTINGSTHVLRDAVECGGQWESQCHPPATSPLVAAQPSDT
Chain of 5-hydroxytryptamine receptor 6 (P50406 whole entry): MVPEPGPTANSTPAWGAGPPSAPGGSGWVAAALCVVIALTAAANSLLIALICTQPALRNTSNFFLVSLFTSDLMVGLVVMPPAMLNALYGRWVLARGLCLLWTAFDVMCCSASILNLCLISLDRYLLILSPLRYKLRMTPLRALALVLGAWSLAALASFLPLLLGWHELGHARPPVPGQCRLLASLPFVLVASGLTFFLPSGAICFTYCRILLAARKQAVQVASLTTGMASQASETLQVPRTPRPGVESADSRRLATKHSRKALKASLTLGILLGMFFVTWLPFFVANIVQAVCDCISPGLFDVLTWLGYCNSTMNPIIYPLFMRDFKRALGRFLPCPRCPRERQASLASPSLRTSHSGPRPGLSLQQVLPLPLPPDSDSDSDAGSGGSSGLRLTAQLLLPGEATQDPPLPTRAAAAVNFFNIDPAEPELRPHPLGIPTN
T1 sequence (P34969 whole entry, the tested form may be a part): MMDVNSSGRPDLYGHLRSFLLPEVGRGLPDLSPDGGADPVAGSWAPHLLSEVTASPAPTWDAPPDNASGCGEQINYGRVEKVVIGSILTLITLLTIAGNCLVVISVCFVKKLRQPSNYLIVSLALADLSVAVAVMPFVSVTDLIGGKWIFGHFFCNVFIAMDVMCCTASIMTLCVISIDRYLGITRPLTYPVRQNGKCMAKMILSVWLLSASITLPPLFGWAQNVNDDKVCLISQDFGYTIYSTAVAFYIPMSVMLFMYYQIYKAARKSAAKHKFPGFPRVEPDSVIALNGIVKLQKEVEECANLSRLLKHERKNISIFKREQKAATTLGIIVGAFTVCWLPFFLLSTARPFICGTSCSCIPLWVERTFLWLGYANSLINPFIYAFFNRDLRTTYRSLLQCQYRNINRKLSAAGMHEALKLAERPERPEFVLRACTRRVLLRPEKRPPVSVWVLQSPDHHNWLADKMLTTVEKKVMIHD
Chain of 5-hydroxytryptamine receptor 1D (P28221 whole entry): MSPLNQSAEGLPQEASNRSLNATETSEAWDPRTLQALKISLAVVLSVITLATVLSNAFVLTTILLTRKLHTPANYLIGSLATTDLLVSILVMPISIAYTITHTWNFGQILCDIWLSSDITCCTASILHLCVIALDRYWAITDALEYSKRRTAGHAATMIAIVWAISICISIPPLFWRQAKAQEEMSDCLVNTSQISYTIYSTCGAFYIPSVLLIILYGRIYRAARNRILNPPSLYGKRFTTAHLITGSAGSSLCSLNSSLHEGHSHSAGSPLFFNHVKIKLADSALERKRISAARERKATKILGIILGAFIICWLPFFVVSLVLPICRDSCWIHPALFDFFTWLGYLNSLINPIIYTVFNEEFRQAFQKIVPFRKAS
Chain of 5-hydroxytryptamine receptor 2B (P41595 whole entry): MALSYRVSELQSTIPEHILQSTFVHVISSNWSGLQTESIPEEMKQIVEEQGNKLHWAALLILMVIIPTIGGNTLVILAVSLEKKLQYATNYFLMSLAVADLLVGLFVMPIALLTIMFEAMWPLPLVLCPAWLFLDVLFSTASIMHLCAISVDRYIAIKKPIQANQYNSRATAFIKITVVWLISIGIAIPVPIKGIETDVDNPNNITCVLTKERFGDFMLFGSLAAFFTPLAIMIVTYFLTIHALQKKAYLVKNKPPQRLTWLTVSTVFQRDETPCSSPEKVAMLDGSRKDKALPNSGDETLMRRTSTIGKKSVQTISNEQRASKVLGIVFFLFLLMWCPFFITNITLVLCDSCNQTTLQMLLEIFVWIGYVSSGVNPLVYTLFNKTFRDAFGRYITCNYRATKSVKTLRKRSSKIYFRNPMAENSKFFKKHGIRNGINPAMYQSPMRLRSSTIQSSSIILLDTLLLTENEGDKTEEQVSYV
Chain of 5-hydroxytryptamine receptor 5A (P47898 whole entry): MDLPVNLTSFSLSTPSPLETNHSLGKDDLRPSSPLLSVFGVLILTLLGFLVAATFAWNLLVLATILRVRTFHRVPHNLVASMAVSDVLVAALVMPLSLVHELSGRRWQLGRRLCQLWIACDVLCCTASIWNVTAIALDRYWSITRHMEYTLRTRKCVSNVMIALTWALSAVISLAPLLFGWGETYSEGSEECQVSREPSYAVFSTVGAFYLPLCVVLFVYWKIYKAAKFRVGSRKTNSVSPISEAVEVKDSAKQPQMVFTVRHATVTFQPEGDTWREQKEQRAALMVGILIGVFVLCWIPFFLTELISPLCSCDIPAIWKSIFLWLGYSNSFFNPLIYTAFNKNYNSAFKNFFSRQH

Row | Structure (SMILES) | Ratio Ki [1] | Ki [2] [nM] | inhibition [3] | EC50 [4] [nM] | Ki [5] [nM] | Ki [6] [nM] | Ki [7] [nM] | Emax [8] [%] | Ki [9] [nM] | Ki [10] [nM] | IC50 [12] [nM] | Ratio Ki [14] | Imax [15] [%] | Ki [16] [nM] | Ratio Ki [17] | Ki [18] [nM] | Activity [19] | Ki [20] [nM] | Ki [21] [nM] | Ki [23] [nM] | also measured
1 | Cc1ccc(-c2n[nH]c3c2CCNCC3)cc1 | 2.3 | > 10000 | inactive | 165 | 159 | 109 | > 10000 | 50.9 | 165 | > 10000 | 2560 | 3.4 | 97.4 | > 10000 | 6.3 | 890 | Active | 296 | 106 | > 10000 | Ratio Ki [11]: 3.5; Ratio Ki [13]: 2.3; Ratio Ki [22]: 18.9
2 | Clc1ccc(-c2noc3c2CCNCC3)cc1 | 3.5 | > 10000 | inactive | 113 | 399 | 360 | > 10000 | 47.1 | > 10000 | > 10000 | 3970 | 5.7 | 94.9 | 303 | 15.7 | > 10000 | Active | 1100 | 247 | > 10000 | Ratio Ki [24]: 4.3; Ratio Ki [13]: 5.1
3 | CC1CCN(CC[C@H]2CCCN2S(=O)(=O)c2cccc(O)c2)CC1 | – | – | – | – | – | – | – | < 20 | – | – | – | – | – | – | – | – | Active | – | – | – | Time [25]: 252 min; Activity [26]: 37.1%
4 | Fc1ccc(-c2noc3c2CCNCC3)cc1 | 9.5 | 1230 | inactive | 135 | 471 | > 10000 | > 10000 | 38.2 | > 10000 | > 10000 | 2460 | 8.9 | 98 | 703 | 14.8 | > 10000 | Active | 785 | 505 | > 10000 | Ratio Ki [24]: 13.3; Ratio Ki [27]: 23.2
5 | Cc1ccccc1-c1noc2c1CCNCC2 | – | – | – | – | – | – | – | – | – | – | – | – | – | – | – | – | – | – | – | – | Ki [28]: > 10000 nM; inhibition [29]: < 50%
